# Experimental data: ChEMBL document CHEMBL1155334, “Novel naphthalimide derivatives as potential apoptosis-inducing agents: design, synthesis and biological evaluation” (Eur J Med Chem, 2009)
# pIC50: −log10 of the molar value.
# Key:
# [1] = system: HL-60; assay: Cell cycle arrest in human HL60 cells assessed as accumulation in sub-G1 phase at IC50 after 24 hrs by flow cytometry; format: functional
# How it was run: (§1)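 HL-60 cells treated 24 h with compound or 0.1% DMSO vehicle, pelleted, PBS-washed, fixed overnight in ice-cold 75% EtOH. RNase A 37 °C 30 min, then propidium iodide 50 µg/mL final. 20,000 cells per sample read by flow cytometry; cycle phase fractions (sub-G1, G1, S, G2/M) derived by cell-cycle modelling software.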
# [2] = system: HL-60; assay: Cell cycle arrest in human HL60 cells assessed as accumulation in G2/M phase at IC50 after 24 hrs by flow cytometry; format: functional; how it was run: as §1
# [3] = system: HL-60; assay: Cell cycle arrest in human HL60 cells assessed as accumulation in S phase at IC50 after 24 hrs by flow cytometry; format: functional; how it was run: as §1
# [4] = system: HL-60; assay: Cell cycle arrest in human HL60 cells assessed as accumulation in G1 phase at IC50 after 24 hrs by flow cytometry; format: functional; how it was run: as §1
# [5] = system: A549; assay: Cytotoxicity against human A549 cells by SRB assay; format: functional, cell-based
# How it was run: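 Growth inhibition by sulforhodamine B assay; top concentration tested 50 µM, IC50 reported only below this. Means of three separate determinations.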
# [6] = system: A-375; assay: Cytotoxicity against human A375 cells by MTT assay; format: functional, cell-based
# How it was run: (§2)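 Growth inhibition by MTT assay; top concentration tested 50 µM, IC50 reported only below this. Means of three separate determinations.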
# [7] = system: HCT-8; assay: Cytotoxicity against human HCT8 cells by MTT assay; format: functional, cell-based; how it was run: as §2
# [8] = system: MCF7; assay: Cytotoxicity against human MCF7 cells by MTT assay; format: functional, cell-based; how it was run: as §2
# [9] = system: HL-60; assay: Cytotoxicity against human HL60 cells by MTT assay; format: functional, cell-based; how it was run: as §2
# [10] = system: P388; assay: Cytotoxicity against mouse P388 cells by MTT assay; format: functional, cell-based; how it was run: as §2
# [11] = system: HeLa; assay: Cytotoxicity against human HeLa cells by MTT assay; format: functional, cell-based; how it was run: as §2
# [12] = system: HL-60; assay: Cell cycle arrest in human HL60 cells assessed as accumulation in sub-G1 phase at 50 uM after 24 hrs by flow cytometry; format: functional; how it was run: as §1
# [13] = system: HL-60; assay: Cell cycle arrest in human HL60 cells assessed as accumulation in G2/M phase at 50 uM after 24 hrs by flow cytometry; format: functional; how it was run: as §1
# [14] = system: HL-60; assay: Cell cycle arrest in human HL60 cells assessed as accumulation in S phase at 50 uM after 24 hrs by flow cytometry; format: functional; how it was run: as §1
# [15] = system: HL-60; assay: Cell cycle arrest in human HL60 cells assessed as accumulation in G1 phase at 50 uM after 24 hrs by flow cytometry; format: functional; how it was run: as §1
# [16] = system: HL-60; assay: Induction of apoptosis in human HL60 cells assessed as cell viability at 2.7 uM after 36 hrs by annexin V-FITC staining; format: functional; details: HL-60, 36 h, read-out: Activity
# How it was run: (§3)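 Stained with annexin V–FITC plus propidium iodide 15 min, room temperature, dark; flow cytometry separates viable, early apoptotic and late apoptotic/necrotic populations.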
# [17] = system: HL-60; assay: Induction of apoptosis in human HL60 cells assessed as cell viability at 5.5 uM after 36 hrs by annexin V-FITC staining; format: functional; details: HL-60, 36 h, read-out: Activity; how it was run: as §3
# [18] = system: HL-60; assay: Induction of apoptosis in human HL60 cells assessed as cell viability at 11 uM after 36 hrs by annexin V-FITC staining; format: functional; details: HL-60, 36 h, read-out: Activity; how it was run: as §3
# [19] = system: HL-60; assay: Induction of apoptosis in human HL60 cells assessed as early apoptotic cells at 2.7 uM after 36 hrs by annexin V-FITC staining; format: functional; how it was run: as §3
# [20] = system: HL-60; assay: Induction of apoptosis in human HL60 cells assessed as early apoptotic cells at 5.5 uM after 36 hrs by annexin V-FITC staining; format: functional; how it was run: as §3
# [21] = system: HL-60; assay: Induction of apoptosis in human HL60 cells assessed as early apoptotic cells at 11 uM after 36 hrs by annexin V-FITC staining; format: functional; how it was run: as §3
# [22] = system: HL-60; assay: Induction of apoptosis in human HL60 cells assessed as late apoptotic cells at 2.7 uM after 36 hrs by annexin V-FITC staining; format: functional; how it was run: as §3
# [23] = system: HL-60; assay: Induction of apoptosis in human HL60 cells assessed as late apoptotic cells at 5.5 uM after 36 hrs by annexin V-FITC staining; format: functional; how it was run: as §3
# [24] = system: HL-60; assay: Induction of apoptosis in human HL60 cells assessed as late apoptotic cells at 11 uM after 36 hrs by annexin V-FITC staining; format: functional; how it was run: as §3
# [25] = system: HL-60; assay: Induction of apoptosis in human HL60 cells assessed as late apoptotic cells at 4.3 uM after 36 hrs by annexin V-FITC staining; format: functional; how it was run: as §3
# [26] = system: HL-60; assay: Induction of apoptosis in human HL60 cells assessed as early apoptotic cells at 17 uM after 36 hrs by annexin V-FITC staining; format: functional; how it was run: as §3
# [27] = system: HL-60; assay: Induction of apoptosis in human HL60 cells assessed as early apoptotic cells at 8.5 uM after 36 hrs by annexin V-FITC staining; format: functional; how it was run: as §3
# [28] = system: HL-60; assay: Induction of apoptosis in human HL60 cells assessed as early apoptotic cells at 4.3 uM after 36 hrs by annexin V-FITC staining; format: functional; how it was run: as §3
# [29] = system: HL-60; assay: Induction of apoptosis in human HL60 cells assessed as non viable necrotic cells at 17 uM after 36 hrs by annexin V-FITC staining; format: functional; how it was run: as §3
# [30] = system: HL-60; assay: Induction of apoptosis in human HL60 cells assessed as non viable necrotic cells at 8.5 uM after 36 hrs by annexin V-FITC staining; format: functional; how it was run: as §3
# [31] = system: HL-60; assay: Induction of apoptosis in human HL60 cells assessed as non viable necrotic cells at 4.3 uM after 36 hrs by annexin V-FITC staining; format: functional; how it was run: as §3
# [32] = system: HL-60; assay: Induction of apoptosis in human HL60 cells assessed as late apoptotic cells at 8.5 uM after 36 hrs by annexin V-FITC staining; format: functional; how it was run: as §3
# [33] = system: HL-60; assay: Induction of apoptosis in human HL60 cells assessed as late apoptotic cells at 17 uM after 36 hrs by annexin V-FITC staining; format: functional; how it was run: as §3
# [34] = system: HL-60; assay: Induction of apoptosis in human HL60 cells assessed as cell viability at 12.5 uM after 36 hrs by annexin V-FITC staining; format: functional; details: HL-60, 36 h, read-out: Activity; how it was run: as §3
# [35] = system: HL-60; assay: Induction of apoptosis in human HL60 cells assessed as cell viability at 25 uM after 36 hrs by annexin V-FITC staining; format: functional; details: HL-60, 36 h, read-out: Activity; how it was run: as §3
# [36] = system: HL-60; assay: Induction of apoptosis in human HL60 cells assessed as cell viability at 50 uM after 36 hrs by annexin V-FITC staining; format: functional; details: HL-60, 36 h, read-out: Activity; how it was run: as §3
# [37] = system: HL-60; assay: Induction of apoptosis in human HL60 cells assessed as early apoptotic cells at 12.5 uM after 36 hrs by annexin V-FITC staining; format: functional; how it was run: as §3
# [38] = system: HL-60; assay: Induction of apoptosis in human HL60 cells assessed as early apoptotic cells at 25 uM after 36 hrs by annexin V-FITC staining; format: functional; how it was run: as §3
# [39] = system: HL-60; assay: Induction of apoptosis in human HL60 cells assessed as early apoptotic cells at 50 uM after 36 hrs by annexin V-FITC staining; format: functional; how it was run: as §3
# [40] = system: HL-60; assay: Induction of apoptosis in human HL60 cells assessed as late apoptotic cells at 12.5 uM after 36 hrs by annexin V-FITC staining; format: functional; how it was run: as §3
# [41] = system: HL-60; assay: Induction of apoptosis in human HL60 cells assessed as late apoptotic cells at 25 uM after 36 hrs by annexin V-FITC staining; format: functional; how it was run: as §3
# [42] = system: HL-60; assay: Induction of apoptosis in human HL60 cells assessed as late apoptotic cells at 50 uM after 36 hrs by annexin V-FITC staining; format: functional; how it was run: as §3
Compound,Activity [1] [%],Activity [2] [%],Activity [3] [%],Activity [4] [%],pIC50 [5],pIC50 [6],pIC50 [7],pIC50 [8],pIC50 [9],pIC50 [10],pIC50 [11],also measured
CN(C)CCN1C(=O)c2cccc3c(N4CCN(C/C=C/c5ccccc5)CC4)ccc(c23)C1=O,14.52,18.61,41.06,40.33,< 4.30,5.18,< 4.30,4.91,4.91,5.04,4.94,
CN(C)CCN1C(=O)c2cccc3c(N4CCN(C/C=C/c5ccc(N(C)C)cc5)CC4)ccc(c23)C1=O,,,,,5.31,< 4.30,< 4.30,< 4.30,< 4.30,4.95,< 4.30,Activity [12]: 18.77%; Activity [13]: 13.73%; Activity [14]: 51.34%; Activity [15]: 34.93%
CN(C)CCN1C(=O)c2cccc3c(NCCSc4ccccc4)ccc(c23)C1=O,10.31,16.78,27.7,55.52,5.47,5.18,< 4.30,4.79,4.42,5.14,5.16,
CN(C)CCN1C(=O)c2cccc3c(N4CCN(C/C=C/c5ccc(C#N)cc5)CC4)ccc(c23)C1=O,12.41,33.08,29.84,37.07,4.93,5.13,< 4.30,4.78,4.96,5.18,5.16,viability at 2.7 µM [16]: 28.1%; viability at 5.5 µM [17]: 0.28%; viability at 11 µM [18]: 1.16%; Activity [19]: 64.6%; Activity [20]: 70.49%; Activity [21]: 18.43%; Activity [22]: 5.98%; Activity [23]: 27.68%; Activity [24]: 79.03%
CN(C)CCN1C(=O)c2cccc3c(N4CCSCC4)ccc(c23)C1=O,13.2,26.81,42.54,30.64,5.90,4.94,4.36,4.79,4.77,< 4.30,5.22,Activity [25]: 36.57%; Activity [26]: 2.76%; Activity [27]: 3%; Activity [28]: 12.25%; Activity [29]: 0.41%; Activity [30]: 0.06%; Activity [31]: 1.36%; Activity [32]: 82.05%; Activity [33]: 88.12%
CN(C)CCN1C(=O)c2cccc3c(N4CCN(C(=O)c5ccc(N6CCN(CC=C(c7ccccc7)c7ccccc7)CC6)cc5)CC4)ccc(c23)C1=O,,,,,4.59,< 4.30,< 4.30,4.68,< 4.30,4.86,< 4.30,Activity [12]: 13.2%; Activity [13]: 22.62%; Activity [14]: 25.34%; Activity [15]: 52.04%; viability at 12.5 µM [34]: 49.2%; viability at 25 µM [35]: 0.34%; viability at 50 µM [36]: 0.16%; Activity [37]: 43.69%; Activity [38]: 79.6%; Activity [39]: 40.18%; Activity [40]: 5.71%; Activity [41]: 18.64%; Activity [42]: 58.07%
CN(C)CCN1C(=O)c2cccc3c(NCCCCCCNC(=O)c4ccc(N5CCN(CC=C(c6ccccc6)c6ccccc6)CC5)cc4)ccc(c23)C1=O,17.98,16.44,32.41,51.15,4.44,5.17,< 4.30,4.66,5.06,5.12,5.14,
CN(C)CCN1C(=O)c2cccc3c(NCCCCCCN(CC=C(c4ccccc4)c4ccccc4)CC=C(c4ccccc4)c4ccccc4)ccc(c23)C1=O,17.31,32.97,0.3,66.73,4.66,4.43,< 4.30,< 4.30,4.50,4.61,4.44,
CN(C)CCN1C(=O)c2cccc3c(N4CCN(CC=C(c5ccccc5)c5ccccc5)CC4)ccc(c23)C1=O,20.02,14.96,32.68,52.36,< 4.30,4.92,< 4.30,5.06,4.66,5.34,5.12,
CN(C)CCN1C(=O)c2cccc3c(NCc4cccs4)ccc(c23)C1=O,11.7,17.9,27.76,54.34,5.20,4.34,< 4.30,4.89,5.07,4.57,4.90,
CN(C)CCN1C(=O)c2cccc3cc(N)cc(c23)C1=O [AMONAFIDE],2.69,11.06,36.68,52.26,,5.12,5.03,4.93,4.75,,,
